Here are results for 9 compounds from ChEMBL document CHEMBL2062372, “Biotin analogues with antibacterial activity are potent inhibitors of biotin protein ligase” (ACS Med Chem Lett, 2012).

Series [1] is described as follows: Displacement of [3H]-biotin from Staphylococcus aureus BPL after 20 mins by scintillation counting. The method in brief: (§1)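 Purified recombinant BPL was tested in an in vitro biotinylation assay that measured incorporation of radiolabeled biotin into protein. Ki is reported where inhibition was seen, as the mean (standard error) of three independent experiments.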
(In general: In a radioligand displacement assay an active substance lowers the binding of a labelled ligand.)

A short description of series [2]: Displacement of [3H]-biotin from Escherichia coli BPL after 20 mins by scintillation counting. In outline: as §1
In a further series the target is T1, Biotin--protein ligase (Homo sapiens, UniProt P50747).
T1 sequence (P50747 whole entry): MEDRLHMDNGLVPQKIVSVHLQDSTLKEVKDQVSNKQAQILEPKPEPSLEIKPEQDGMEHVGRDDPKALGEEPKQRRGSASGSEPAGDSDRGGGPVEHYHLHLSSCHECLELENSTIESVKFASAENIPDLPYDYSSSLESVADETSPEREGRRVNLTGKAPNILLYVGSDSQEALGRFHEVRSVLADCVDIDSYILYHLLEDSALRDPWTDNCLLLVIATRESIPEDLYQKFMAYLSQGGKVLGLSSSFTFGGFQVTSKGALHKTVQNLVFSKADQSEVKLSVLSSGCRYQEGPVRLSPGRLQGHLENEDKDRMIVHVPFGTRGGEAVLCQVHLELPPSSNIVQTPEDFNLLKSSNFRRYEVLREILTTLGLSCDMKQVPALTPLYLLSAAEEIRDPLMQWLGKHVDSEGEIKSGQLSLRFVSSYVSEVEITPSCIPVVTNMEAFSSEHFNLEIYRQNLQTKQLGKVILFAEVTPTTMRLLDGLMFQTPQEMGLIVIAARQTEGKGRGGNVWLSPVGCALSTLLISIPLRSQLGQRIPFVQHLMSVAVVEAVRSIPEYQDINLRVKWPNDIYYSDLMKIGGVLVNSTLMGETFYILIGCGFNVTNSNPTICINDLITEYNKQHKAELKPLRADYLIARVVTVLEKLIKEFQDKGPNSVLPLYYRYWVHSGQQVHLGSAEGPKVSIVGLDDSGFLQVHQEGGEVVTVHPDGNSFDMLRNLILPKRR
Nature of the series: Displacement of [3H]-biotin from human BPL after 20 mins by scintillation counting. In outline:
as §1

Series [3] is described as follows: Selectivity ratio of Ki for human BPL to Ki for Staphylococcus aureus BPL. The method in brief: (§2)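 Selectivity is the ratio of Ki values from the radiolabeled-biotin incorporation assay with purified recombinant BPLs. Each Ki is the mean of three independent experiments.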
The nature of series [4]: Selectivity ratio of Ki for Escherichia coli BPL to Ki for human BPL. The method in brief: as §2
Series [5] is described as follows: Selectivity ratio of Ki for Escherichia coli BPL to Ki for Staphylococcus aureus BPL. In outline: as §2
A short description of series [6]: Binding affinity to Staphylococcus aureus BPL by surface plasmon resonance. The method in brief:
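S. aureus BPL was immobilized on the SPR surface, with varying inhibitor concentrations in the running buffer. Ka and kd come from the sensorgrams. KD was calculated from steady-state affinity where on and off rates were too fast for kinetic evaluation.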
(In SPR one partner is held on a chip, and binding of the other changes the refractive index at the surface.)

In series [7] the test system is Staphylococcus aureus. Nature of the series: Antibacterial activity against methicillin-susceptible Staphylococcus aureus after 16 to 24 hrs by broth microdilution method. The format is functional.
Series [8] concerns Staphylococcus aureus. Nature of the series: Antibacterial activity against methicillin-resistant Staphylococcus aureus after 16 to 24 hrs by broth microdilution method. The class given is functional. A general note: Broth dilution looks for growth in wells or tubes with falling amounts of substance.
A further series deals with Staphylococcus. Nature of the series: Antibacterial activity against coagulase-negative Staphylococcus after 16 to 24 hrs by broth microdilution method. The class given is functional.
The next series deals with HepG2. Briefly: Cytotoxicity against human HepG2 cells assessed as change in metabolic activity at 64 ug/ml after 24 to 48 hrs by WST1 assay. The class given is ADME, cell-based.

≈ marks a conversion by molar mass, not a printed value.

What is called Ki is the equilibrium dissociation constant of an inhibitor or competing ligand from its target. High values mean a looser hold on the target, low ones a stronger hold on the target. The term Kd denotes the constant that tells how readily two partners part at equilibrium. Lower therefore signals higher affinity. By MIC50 is commonly meant the lowest concentration that inhibits either 50% of growth or 50% of the strains tested, depending on the study. A lower MIC50 goes with higher susceptibility. What is called MIC90 is the lowest concentration that inhibits either 90% of growth or 90% of the strains tested, depending on the study. As for `C#CCCCC[C@@H]1SC[C@@H]2NC(=O)N[C@@H]21`, the results for the Ki (in series [1]; in [2]; at Biotin--protein ligase) were 0.08 µM, 0.9 µM and 0.2 µM, respectively. Also, the results for the Ratio Ki in series [3], in [4] and in [5] were 2.5, 4.5 and 11.3, respectively. Moreover, the Kd in [6] turned out to be 0.08 µM. Also, the MIC50 in the series on Staphylococcus aureus [7] worked out at 8 µg/mL (≈ 35.7 µM); in the series on Staphylococcus aureus [8], 8 µg/mL (≈ 35.7 µM); in the series with Staphylococcus it was 4 µg/mL (≈ 17.8 µM). Also, the MIC90 against Staphylococcus aureus [7] stood at 16 µg/mL (≈ 71.3 µM); against Staphylococcus aureus [8], 16 µg/mL (≈ 71.3 µM); against Staphylococcus it was 8 µg/mL (≈ 35.7 µM). The Activity entry in the series on HepG2 was “Non-toxic”.
With `C#CCCCCCC[C@@H]1SC[C@@H]2NC(=O)N[C@@H]21`, the values for the Ki (in series [1]; in [2]; at Biotin--protein ligase) were 2.4 µM, 20 µM and 12 µM, respectively. The Ratio Ki in [3] is 5; in [4] it was 1.7; in series [5] it was 8.3. Also, the Activity entry in the series on HepG2 is recorded as “Non-toxic”.
As to `NCCCC[C@@H]1SC[C@@H]2NC(=O)N[C@@H]21`, the Ki (in series [1]; in series [2]; at Biotin--protein ligase) was above 20 µM throughout.
Take `CCCCC[C@@H]1SC[C@@H]2NC(=O)N[C@@H]21`: the values for the Ki (in [1]; in series [2]; on Biotin--protein ligase) were 0.05 µM, 1.1 µM and 0.14 µM, respectively. Also, the Ratio Ki stood at 2.8 in series [3], 7.9 in series [4] and 22 in series [5]. This compound also displayed a Kd in series [6] of 0.06 µM. Moreover, the MIC50 in the series with Staphylococcus aureus [7] was 8 µg/mL (≈ 37.3 µM); against Staphylococcus aureus [8] it was 8 µg/mL (≈ 37.3 µM); in the series on Staphylococcus, 2 µg/mL (≈ 9.33 µM). Also, the MIC90 in the series on Staphylococcus aureus [7] amounted to 16 µg/mL (≈ 74.6 µM); against Staphylococcus aureus [8], 16 µg/mL (≈ 74.6 µM); with Staphylococcus, 8 µg/mL (≈ 37.3 µM). In addition, the Activity entry in the series with HepG2 is on record as “Non-toxic”.
`C#CCCCCC[C@@H]1SC[C@@H]2NC(=O)N[C@@H]21`: the Ki in [1] turned out to be 0.3 µM; in [2], 7.33 µM; at Biotin--protein ligase, 3.5 µM. The Ratio Ki came to 11.7 in series [3], 2.1 in [4] and 24.4 in series [5]. The Activity entry in the series with HepG2 was “Non-toxic”.
Regarding `O=C1N[C@H]2[C@H](CS[C@H]2CCCCCCO)N1`, the Ki (in series [1]; in [2]; on Biotin--protein ligase) was above 20 µM throughout. Further, in the series with HepG2, the Activity result is listed as “Non-toxic”.
Consider `CCCCCC[C@@H]1SC[C@@H]2NC(=O)N[C@@H]21`, for which the Ki in series [1] worked out at 0.52 µM; in series [2] it was 7.3 µM; at Biotin--protein ligase, 6.43 µM. Moreover, the Ratio Ki in series [3] was determined as 12.4; in [4] it was 1.1; in series [5], 14. Further, the Activity result with HepG2 is on record as “Non-toxic”.
With `O=C1N[C@H]2[C@H](CS[C@H]2CCCCCO)N1`, the Ki stood at 3.37 µM in series [1], 3.96 µM in series [2] and 3.85 µM on Biotin--protein ligase. Also, the Ratio Ki in [3] was found to be 1.1; in [4], 1; in series [5], 1.2. In series [6], this compound showed a Kd of 2.5 µM.
For the compound `NCCCCC[C@@H]1SC[C@@H]2NC(=O)N[C@@H]21`, the Ki (in series [1]; in series [2]; on Biotin--protein ligase) was above 20 µM in each case.
